In ChEMBL document CHEMBL5653631, “A Potent and Selective ULK1 Inhibitor Suppresses Autophagy and Sensitizes Cancer Cells to Nutrient Stress” (iScience, 2018) one finds fold change (FC) and inhibition data, which are given here for three compounds.

Assay [1] deals with T1, Eukaryotic translation initiation factor 2-alpha kinase 3 (Homo sapiens) (UniProt Q9NZJ5).
T1 sequence (whole entry): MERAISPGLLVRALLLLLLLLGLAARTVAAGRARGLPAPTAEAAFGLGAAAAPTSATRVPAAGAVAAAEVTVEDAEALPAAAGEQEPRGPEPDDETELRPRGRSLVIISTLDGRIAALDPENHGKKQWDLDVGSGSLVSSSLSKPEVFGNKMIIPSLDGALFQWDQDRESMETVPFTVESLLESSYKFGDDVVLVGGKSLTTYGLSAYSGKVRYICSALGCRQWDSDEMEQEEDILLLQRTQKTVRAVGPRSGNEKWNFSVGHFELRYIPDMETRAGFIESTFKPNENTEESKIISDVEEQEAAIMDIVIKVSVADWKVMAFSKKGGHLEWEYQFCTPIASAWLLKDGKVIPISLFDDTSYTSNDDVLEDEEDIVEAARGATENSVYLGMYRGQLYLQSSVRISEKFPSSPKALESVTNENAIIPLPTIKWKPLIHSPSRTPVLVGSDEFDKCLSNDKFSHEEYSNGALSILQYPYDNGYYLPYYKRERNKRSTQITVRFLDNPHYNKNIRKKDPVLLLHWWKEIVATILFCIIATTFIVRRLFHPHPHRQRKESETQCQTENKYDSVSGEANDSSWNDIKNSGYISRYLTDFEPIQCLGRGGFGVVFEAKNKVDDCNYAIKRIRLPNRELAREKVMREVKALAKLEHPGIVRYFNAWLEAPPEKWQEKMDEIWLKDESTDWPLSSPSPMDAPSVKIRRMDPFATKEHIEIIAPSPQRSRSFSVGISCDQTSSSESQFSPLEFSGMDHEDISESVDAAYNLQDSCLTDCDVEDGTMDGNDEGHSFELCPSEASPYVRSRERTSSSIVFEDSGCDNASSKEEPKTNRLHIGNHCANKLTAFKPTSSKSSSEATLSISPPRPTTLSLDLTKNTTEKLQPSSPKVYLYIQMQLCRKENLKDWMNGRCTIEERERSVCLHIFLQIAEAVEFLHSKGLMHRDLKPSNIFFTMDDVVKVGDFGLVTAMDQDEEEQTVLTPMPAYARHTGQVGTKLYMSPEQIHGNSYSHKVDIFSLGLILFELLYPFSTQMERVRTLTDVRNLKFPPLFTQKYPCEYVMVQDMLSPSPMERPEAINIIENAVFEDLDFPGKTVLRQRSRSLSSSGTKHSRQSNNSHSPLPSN
As to the kind of experiment: Inhibition of human recombinant PEK at 40 nM related to control ULK1.

Assay [2] addresses Mitogen-activated protein kinase kinase kinase 10 (Homo sapiens) (UniProt Q02779). As to the kind of experiment: Inhibition of human recombinant MLK2 at 40 nM related to control ULK1.
The target in assay [3] is Tyrosine-protein kinase BTK (Homo sapiens) (UniProt Q06187). As to the kind of experiment: Inhibition of human recombinant BTK at 40 nM related to control ULK1.
Tyrosine-protein kinase BTK (Homo sapiens), sequence (Q06187 whole entry): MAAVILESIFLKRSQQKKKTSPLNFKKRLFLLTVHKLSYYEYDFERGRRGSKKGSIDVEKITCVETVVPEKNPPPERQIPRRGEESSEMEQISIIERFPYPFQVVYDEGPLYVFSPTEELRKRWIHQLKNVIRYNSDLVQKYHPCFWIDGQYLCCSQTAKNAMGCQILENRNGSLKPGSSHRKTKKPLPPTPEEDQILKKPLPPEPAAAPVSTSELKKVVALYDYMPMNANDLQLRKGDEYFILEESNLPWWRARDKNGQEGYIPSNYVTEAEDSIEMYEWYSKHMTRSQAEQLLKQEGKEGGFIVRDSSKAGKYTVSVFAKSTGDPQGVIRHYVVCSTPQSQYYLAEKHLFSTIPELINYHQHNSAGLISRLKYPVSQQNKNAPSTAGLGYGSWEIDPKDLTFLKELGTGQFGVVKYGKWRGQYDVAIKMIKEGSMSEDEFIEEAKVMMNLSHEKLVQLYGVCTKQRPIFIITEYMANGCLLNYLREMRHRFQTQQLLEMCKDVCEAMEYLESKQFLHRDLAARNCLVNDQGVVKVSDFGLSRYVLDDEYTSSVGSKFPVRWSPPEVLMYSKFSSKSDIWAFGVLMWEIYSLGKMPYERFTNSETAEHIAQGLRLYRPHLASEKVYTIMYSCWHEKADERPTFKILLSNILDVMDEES
The target in assay [4] is Ribosomal protein S6 kinase alpha-1 (Homo sapiens) (UniProt Q15418). As to the kind of experiment: Inhibition of human recombinant RSK1 at 40 nM in presence of ATP by radiometric assay relative to control.
Ribosomal protein S6 kinase alpha-1 (Homo sapiens), sequence (Q15418 whole entry): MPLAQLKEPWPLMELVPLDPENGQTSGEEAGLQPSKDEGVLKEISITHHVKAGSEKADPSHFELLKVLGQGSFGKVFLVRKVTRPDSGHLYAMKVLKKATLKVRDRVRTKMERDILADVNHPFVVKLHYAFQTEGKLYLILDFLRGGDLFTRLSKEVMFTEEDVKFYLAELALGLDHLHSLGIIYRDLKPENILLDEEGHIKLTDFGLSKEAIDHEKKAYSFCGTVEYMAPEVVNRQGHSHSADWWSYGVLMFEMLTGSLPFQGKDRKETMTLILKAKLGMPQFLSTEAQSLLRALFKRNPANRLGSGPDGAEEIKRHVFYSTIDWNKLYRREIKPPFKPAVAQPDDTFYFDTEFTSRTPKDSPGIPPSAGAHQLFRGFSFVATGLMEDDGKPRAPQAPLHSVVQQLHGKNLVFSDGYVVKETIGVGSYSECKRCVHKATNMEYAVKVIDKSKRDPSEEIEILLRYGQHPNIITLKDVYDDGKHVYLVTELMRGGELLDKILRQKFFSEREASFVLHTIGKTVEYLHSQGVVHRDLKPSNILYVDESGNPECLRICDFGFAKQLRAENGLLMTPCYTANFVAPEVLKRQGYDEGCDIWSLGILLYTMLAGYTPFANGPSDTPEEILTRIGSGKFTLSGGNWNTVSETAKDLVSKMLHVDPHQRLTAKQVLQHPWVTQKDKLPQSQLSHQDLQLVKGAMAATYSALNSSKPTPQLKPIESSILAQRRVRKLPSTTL
Assay [5] deals with Serine/threonine-protein kinase MRCK beta (Homo sapiens) (UniProt Q9Y5S2). The assay is described as follows: Inhibition of human recombinant MRCKb at 40 nM related to control ULK1.
Serine/threonine-protein kinase MRCK beta (Homo sapiens), sequence (Q9Y5S2 whole entry): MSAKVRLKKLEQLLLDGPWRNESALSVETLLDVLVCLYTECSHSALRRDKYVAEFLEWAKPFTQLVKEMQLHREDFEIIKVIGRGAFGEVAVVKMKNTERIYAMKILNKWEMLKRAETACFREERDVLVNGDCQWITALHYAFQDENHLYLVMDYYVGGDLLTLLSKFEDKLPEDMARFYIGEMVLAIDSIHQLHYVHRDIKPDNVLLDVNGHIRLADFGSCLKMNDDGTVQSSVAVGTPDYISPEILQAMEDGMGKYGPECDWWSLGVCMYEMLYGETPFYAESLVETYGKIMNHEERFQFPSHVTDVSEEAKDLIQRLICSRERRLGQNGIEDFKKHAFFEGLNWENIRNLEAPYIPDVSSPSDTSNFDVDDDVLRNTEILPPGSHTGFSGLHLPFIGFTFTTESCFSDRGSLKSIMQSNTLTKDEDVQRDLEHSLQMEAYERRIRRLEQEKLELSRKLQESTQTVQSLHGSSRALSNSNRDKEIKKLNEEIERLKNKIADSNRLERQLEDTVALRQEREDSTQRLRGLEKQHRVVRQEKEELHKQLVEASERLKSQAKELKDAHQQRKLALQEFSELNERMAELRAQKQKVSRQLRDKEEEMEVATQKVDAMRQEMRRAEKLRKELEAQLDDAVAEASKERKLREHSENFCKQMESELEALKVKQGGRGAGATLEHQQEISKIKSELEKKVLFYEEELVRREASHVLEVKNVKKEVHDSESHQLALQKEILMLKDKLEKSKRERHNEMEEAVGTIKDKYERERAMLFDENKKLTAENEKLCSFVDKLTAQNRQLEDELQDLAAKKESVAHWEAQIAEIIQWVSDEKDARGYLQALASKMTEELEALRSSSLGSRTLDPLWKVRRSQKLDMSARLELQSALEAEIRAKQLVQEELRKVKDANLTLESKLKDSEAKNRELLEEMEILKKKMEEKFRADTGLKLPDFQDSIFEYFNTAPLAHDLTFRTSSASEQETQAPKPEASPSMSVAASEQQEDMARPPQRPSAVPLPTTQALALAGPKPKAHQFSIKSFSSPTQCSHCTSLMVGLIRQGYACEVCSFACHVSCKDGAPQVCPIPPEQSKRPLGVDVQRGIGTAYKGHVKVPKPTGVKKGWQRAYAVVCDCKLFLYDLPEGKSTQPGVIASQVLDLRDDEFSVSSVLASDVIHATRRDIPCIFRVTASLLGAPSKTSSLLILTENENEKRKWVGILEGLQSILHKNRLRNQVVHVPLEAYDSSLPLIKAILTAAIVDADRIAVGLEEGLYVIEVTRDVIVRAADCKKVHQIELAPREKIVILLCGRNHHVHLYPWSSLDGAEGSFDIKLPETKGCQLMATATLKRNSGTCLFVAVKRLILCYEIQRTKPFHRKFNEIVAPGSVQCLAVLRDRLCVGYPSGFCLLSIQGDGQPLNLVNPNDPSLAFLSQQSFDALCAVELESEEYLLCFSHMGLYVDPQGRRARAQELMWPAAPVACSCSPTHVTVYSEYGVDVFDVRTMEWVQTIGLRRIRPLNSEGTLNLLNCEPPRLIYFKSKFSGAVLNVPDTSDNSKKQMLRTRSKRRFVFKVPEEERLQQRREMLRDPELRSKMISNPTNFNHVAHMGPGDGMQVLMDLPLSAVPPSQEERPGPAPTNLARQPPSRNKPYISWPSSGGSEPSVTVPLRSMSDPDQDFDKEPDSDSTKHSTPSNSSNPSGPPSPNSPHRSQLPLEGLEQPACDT
Assay [6] concerns the target Activated CDC42 kinase 1 (Homo sapiens) (UniProt Q07912). As to the kind of experiment: Inhibition of human recombinant ACK at 40 nM related to control ULK1. Summed up: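 Radiometric activity assays in a panel of 327 human recombinant kinases, each run in duplicate at one inhibitor concentration. Activity remaining is expressed as percent of vehicle control, and percent inhibition is calculated as 100% minus percent activity remaining.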

Another assay relates to U2OS. As to the kind of experiment: Inhibition of autophagy in human U2OS cells assessed as BafA1-induced LC3B-II accumulation preincubated with compound for 3 hrs followed by BafA1 induction and measured after 1.5 hr under starvation condition by immunoblotting analysis. It is filed as functional, cell-based. Particulars: dose <= 5.0 µM, time 4.5 hrs. Summed up: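 U2OS cells kept 3 hr in full growth medium or HBSS-based starvation medium with or without inhibitor; BafA1-induced LC3B-II accumulation quantified by immunoblotting against β-actin.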

The target of assay [7] is T2, Mitogen-activated protein kinase kinase kinase 2 (Homo sapiens) (UniProt Q9Y2U5).
T2 sequence (whole entry): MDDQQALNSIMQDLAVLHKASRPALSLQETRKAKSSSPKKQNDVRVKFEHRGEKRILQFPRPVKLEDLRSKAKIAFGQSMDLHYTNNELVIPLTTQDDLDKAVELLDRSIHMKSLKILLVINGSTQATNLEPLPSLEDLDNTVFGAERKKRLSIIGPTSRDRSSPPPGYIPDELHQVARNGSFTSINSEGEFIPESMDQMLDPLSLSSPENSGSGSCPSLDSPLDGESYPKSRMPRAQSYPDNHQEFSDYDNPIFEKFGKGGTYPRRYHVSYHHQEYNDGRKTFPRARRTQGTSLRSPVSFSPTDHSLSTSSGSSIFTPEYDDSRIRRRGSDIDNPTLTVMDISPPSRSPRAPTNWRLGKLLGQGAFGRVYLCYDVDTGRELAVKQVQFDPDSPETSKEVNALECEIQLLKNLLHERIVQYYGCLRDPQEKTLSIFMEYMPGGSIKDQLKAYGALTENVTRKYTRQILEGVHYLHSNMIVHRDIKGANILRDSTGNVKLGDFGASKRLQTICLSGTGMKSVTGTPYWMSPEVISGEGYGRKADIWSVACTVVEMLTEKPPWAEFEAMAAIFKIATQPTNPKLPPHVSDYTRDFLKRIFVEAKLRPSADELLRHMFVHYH
As to the kind of experiment: Inhibition of human recombinant MAP3K2 at 40 nM related to control ULK1.

Assay [8] deals with Receptor tyrosine-protein kinase erbB-4 (Homo sapiens) (UniProt Q15303). As to the kind of experiment: Inhibition of human recombinant ErbB4 at 500 nM in presence of ATP by radiometric assay relative to control.
Assay [9] has as its target Tyrosine-protein kinase HCK (Homo sapiens) (UniProt P08631). The assay is described as follows: Inhibition of human recombinant HCK at 500 nM in presence of ATP by radiometric assay relative to control.
The target of assay [10] is [Pyruvate dehydrogenase (acetyl-transferring)] kinase isozyme 4, mitochondrial (Homo sapiens) (UniProt Q16654). As to the kind of experiment: Inhibition of human recombinant PDHK4 at 500 nM related to control ULK1.
[Pyruvate dehydrogenase (acetyl-transferring)] kinase isozyme 4, mitochondrial (Homo sapiens), sequence (Q16654 whole entry, looked up): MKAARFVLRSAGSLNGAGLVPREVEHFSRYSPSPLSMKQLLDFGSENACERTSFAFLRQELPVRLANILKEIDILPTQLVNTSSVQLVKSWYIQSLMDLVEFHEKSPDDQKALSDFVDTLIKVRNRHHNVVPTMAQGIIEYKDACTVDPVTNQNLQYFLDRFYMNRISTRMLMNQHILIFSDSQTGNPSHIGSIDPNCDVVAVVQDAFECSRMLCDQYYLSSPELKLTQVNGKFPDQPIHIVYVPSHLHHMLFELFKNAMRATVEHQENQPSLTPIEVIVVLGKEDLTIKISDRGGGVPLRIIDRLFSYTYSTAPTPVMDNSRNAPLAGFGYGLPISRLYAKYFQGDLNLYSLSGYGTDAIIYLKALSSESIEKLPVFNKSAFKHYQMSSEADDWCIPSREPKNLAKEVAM
Assay [11] addresses Tyrosine-protein kinase Fyn (Homo sapiens) (UniProt P06241). As to the kind of experiment: Inhibition of human recombinant FYN at 15 nM in presence of ATP by radiometric assay relative to control.
In assay [12] the target is Serine/threonine-protein kinase N2 (Homo sapiens) (UniProt Q16513). As to the kind of experiment: Inhibition of human recombinant PKN2 at 15 nM in presence of ATP by radiometric assay relative to control.
The target of assay [13] is Tyrosine-protein kinase Yes (Homo sapiens) (UniProt P07947). The assay is described as follows: Inhibition of human recombinant YES at 15 nM related to control ULK1.
Assay [14] deals with MAP kinase-activated protein kinase 2 (Homo sapiens) (UniProt P49137). The assay is described as follows: Inhibition of human recombinant MAPKAPK2 at 15 nM in presence of ATP by radiometric assay relative to control.
MAP kinase-activated protein kinase 2 (Homo sapiens), sequence (P49137 whole entry, looked up): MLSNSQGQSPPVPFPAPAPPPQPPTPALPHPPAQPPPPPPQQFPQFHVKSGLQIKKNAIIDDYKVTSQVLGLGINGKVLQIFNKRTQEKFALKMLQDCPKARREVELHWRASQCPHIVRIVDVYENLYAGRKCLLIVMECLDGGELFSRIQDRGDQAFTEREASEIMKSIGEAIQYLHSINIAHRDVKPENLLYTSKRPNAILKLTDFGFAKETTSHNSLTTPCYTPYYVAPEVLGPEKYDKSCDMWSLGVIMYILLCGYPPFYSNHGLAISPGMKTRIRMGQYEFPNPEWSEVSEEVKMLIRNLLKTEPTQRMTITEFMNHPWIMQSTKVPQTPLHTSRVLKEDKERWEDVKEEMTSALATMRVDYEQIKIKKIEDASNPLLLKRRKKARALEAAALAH

Mitogen-activated protein kinase kinase kinase 10 (Homo sapiens), sequence (Q02779 whole entry, looked up): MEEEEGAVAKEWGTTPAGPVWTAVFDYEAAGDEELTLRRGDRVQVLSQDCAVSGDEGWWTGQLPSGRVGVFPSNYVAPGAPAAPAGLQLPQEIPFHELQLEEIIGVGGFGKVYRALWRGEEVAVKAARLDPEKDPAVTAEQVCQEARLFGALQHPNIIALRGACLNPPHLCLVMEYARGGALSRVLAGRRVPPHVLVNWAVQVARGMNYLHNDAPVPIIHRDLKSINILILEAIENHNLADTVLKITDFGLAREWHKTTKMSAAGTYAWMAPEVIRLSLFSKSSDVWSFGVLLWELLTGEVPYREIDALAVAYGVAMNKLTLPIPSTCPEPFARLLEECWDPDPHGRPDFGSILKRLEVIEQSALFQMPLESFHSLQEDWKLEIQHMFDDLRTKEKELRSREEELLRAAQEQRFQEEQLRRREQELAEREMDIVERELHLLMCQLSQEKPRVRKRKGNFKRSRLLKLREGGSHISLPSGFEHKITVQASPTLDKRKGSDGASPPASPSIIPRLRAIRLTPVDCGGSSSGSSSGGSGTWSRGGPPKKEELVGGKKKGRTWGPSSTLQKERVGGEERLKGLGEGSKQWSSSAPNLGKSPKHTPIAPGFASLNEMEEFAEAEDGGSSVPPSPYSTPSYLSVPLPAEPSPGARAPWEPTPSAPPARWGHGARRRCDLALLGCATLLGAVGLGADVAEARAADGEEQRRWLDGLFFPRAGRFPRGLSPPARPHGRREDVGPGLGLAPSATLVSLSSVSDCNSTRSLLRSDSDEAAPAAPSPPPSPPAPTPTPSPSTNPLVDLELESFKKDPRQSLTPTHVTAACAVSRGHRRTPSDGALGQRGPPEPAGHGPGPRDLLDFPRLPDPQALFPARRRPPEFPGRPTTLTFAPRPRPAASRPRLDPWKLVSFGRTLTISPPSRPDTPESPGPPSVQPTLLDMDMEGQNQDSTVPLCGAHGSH

As usually defined, the inhibition is the share of the control response that was lost under treatment. Consider `O=C(N[C@@H](C1CC1)C(F)(F)F)c1cc(-c2cnn3cc(-c4ccc(F)cc4)cnc23)cs1`, for which the fold change (FC) in assay [1] was found to be 0; in assay [2], 0; in assay [3], 0; in assay [5], 0.07; in [6] it was 0.23; in assay [7], 0. For the same compound, the inhibition is 8% in assay [4] and “Dose-Dependent Effect” in the assay with U2OS.

Regarding `CNC(=O)c1ccccc1Oc1nc(Nc2cc(OC)c(OC)c(OC)c2)ncc1Br`, the inhibition in assay [8] worked out at 0%; in assay [9], 17%. Further, the fold change (FC) in [10] is 0.07.

In the case of `CC(C)[C@H](NC(=O)c1cc(-c2cnn3cc(-c4ccc(OCCN5CCCCC5)cc4)cnc23)cs1)C(F)(F)F`, the inhibition in assay [11] was 16%; in assay [12], 0%; in assay [14], 0%. Further, in assay [13], the fold change (FC) stood at 0.86.
